Results on 14 compounds are retold here after ChEMBL document CHEMBL1955789, “3,4-Diarylpiperidines as potent renin inhibitors” (Bioorg Med Chem Lett, 2012).

In data set [1] the target is T1, CYP3A4 (Homo sapiens, UniProt P08684). Briefly: Reversible inhibition of CYP3A4 using testosterone as substrate assessed as remaining activity at 10 uM. Format: ADME. The settings on record: probe testosterone; read-out: Activity.
Data set [2] has as its target T1, CYP3A4. The experiment in a line: Time dependent inhibition of CYP3A4 using testosterone as substrate at 10 uM for 30 mins. The data set is classed as ADME. The settings on record: probe testosterone. In short, it runs like this:
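CYP3A4 conversion of testosterone (250 µM) to 6β-hydroxytestosterone compared before and after a 30 min preincubation with compound in DMSO. Result expressed as percentage activity loss; 0% change means no measurable time-dependent inhibition.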

A short description of data set [3]: Cmax in Sprague-Dawley rat at 30 mg/kg, po and 5 mg/kg, iv. The data set is classed as ADME, organism-based. The settings on record: in vivo.
Data set [4] concerns the target T2, Renin (Homo sapiens, UniProt P00797).
T2 sequence (P00797 whole entry): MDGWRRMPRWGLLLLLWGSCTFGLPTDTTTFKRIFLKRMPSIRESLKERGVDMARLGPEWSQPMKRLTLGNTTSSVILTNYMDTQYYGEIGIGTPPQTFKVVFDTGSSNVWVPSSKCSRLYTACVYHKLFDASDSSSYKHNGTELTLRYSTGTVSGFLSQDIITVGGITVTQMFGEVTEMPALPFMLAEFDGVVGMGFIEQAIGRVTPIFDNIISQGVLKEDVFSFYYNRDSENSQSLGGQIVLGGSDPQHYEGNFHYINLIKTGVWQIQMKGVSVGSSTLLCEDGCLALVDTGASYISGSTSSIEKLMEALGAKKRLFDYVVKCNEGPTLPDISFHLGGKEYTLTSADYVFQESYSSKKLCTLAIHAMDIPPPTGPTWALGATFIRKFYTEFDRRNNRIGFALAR
The experiment in a line: Inhibition of human recombinant renin using DNP-Lys-His-Pro-Phe-His-Leu-Val-Ile-His-D,L-Amp as substrate after 3 hrs by fluorimetry. In short, it runs like this: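 Human recombinant renin at 100 pM incubated with or without inhibitor and 6 µM Q-FRET substrate in 50 mM MOPS, 100 mM NaCl, pH 7.4, 0.002% Tween, 37 °C for 3 h. Fluorescence read at 0 and 3 h (ex 328 nm, em 388 nm). Values are means of at least two experiments.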

Data set [5] deals with T2, Renin. The experiment in a line: Inhibition of human recombinant renin using QXL520-Lys-His-Pro-Phe-His-Leu-Val-Ile-His-Lys-(5-FAM) as substrate preincubated for 10 mins prior to substrate addition measure after 1 hr by fluorimetry in the presence of human plasma. In short, it runs like this: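 Frozen human EDTA-plasma thawed and centrifuged at 2900 g for 15 min. Recombinant human renin was added to the supernatant at 1 nM nominal, and inhibitor preincubation was 10 min at 37 °C. Q-FRET substrate was added in Tris/EDTA pH 7.2, then incubated 1 h at 37 °C. Fluorescence read at 0 and 1 h (ex 490 nm, em 520 nm). Means of at least two experiments.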

Data set [6] concerns the target Voltage-gated inwardly rectifying potassium channel KCNH2 (Homo sapiens, UniProt Q12809). The experiment in a line: Inhibition of human ERG.
The nature of data set [7]: Oral bioavailability in Sprague-Dawley rat at 30 mg/kg. The data set is classed as ADME, organism-based. The following applies: in vivo.
Data set [8] is described as follows: Clearance in Sprague-Dawley rat at 30 mg/kg, po and 5 mg/kg, iv. Format: ADME, organism-based. The following applies: in vivo.
Data set [9] can be described thus: Half life in Sprague-Dawley rat at 30 mg/kg, po and 5 mg/kg, iv. The data set is classed as ADME, organism-based. The settings on record: in vivo.
The nature of data set [10]: Volume of distribution at steady state in Sprague-Dawley rat at 30 mg/kg, po and 5 mg/kg, iv. Format: ADME, organism-based. The following applies: in vivo, read-out: Vdss.
Data set [11] can be described thus: Oral bioavailability in Beagle dog at 3 mg/kg. The data set is classed as ADME, organism-based, Canis lupus familiaris. The following applies: in vivo.
A short description of data set [12]: Cmax in Beagle dog at 3 mg/kg, po and 1 mg/kg, iv. Format: ADME, organism-based, Canis lupus familiaris. The settings on record: in vivo.
The nature of data set [13]: Clearance in Beagle dog at 3 mg/kg, po and 1 mg/kg, iv. Format: ADME, organism-based, Canis lupus familiaris. The settings on record: in vivo.
A short description of data set [14]: Half life in Beagle dog at 3 mg/kg, po and 1 mg/kg, iv. The data set is classed as ADME, organism-based, Canis lupus familiaris. The following applies: in vivo.
Data set [15] in a line: Volume of distribution at steady state in Beagle dog at 3 mg/kg, po and 1 mg/kg, iv. The data set is classed as ADME, organism-based, Canis lupus familiaris. The following applies: in vivo, read-out: Vdss.
In data set [16] the test system is Rattus norvegicus. Briefly: Antihypertensive activity in rat dTGR model expressing human renin and angiotensinogen assessed as decrease in blood pressure at 10 mg/kg, po. The data set is classed as functional.
Data set [17] has as its system Rattus norvegicus. Briefly: Antihypertensive activity in rat dTGR model expressing human renin and angiotensinogen assessed as time of blood pressure lowering effect at 10 mg/kg, po. The data set is classed as functional.

T1 sequence (P08684 whole entry): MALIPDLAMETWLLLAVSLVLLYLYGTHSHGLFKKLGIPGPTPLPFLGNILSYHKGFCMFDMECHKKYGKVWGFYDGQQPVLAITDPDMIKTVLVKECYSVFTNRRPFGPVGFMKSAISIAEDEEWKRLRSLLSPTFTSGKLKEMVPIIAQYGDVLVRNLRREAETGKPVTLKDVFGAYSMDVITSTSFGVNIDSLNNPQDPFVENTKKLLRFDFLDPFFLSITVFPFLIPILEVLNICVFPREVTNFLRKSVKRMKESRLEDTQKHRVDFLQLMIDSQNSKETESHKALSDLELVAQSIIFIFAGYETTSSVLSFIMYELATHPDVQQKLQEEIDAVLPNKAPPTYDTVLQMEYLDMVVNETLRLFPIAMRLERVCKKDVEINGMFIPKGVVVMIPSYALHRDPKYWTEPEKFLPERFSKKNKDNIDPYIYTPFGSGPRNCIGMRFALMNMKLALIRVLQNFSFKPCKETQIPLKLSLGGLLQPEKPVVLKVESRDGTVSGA
Voltage-gated inwardly rectifying potassium channel KCNH2, sequence (Q12809 whole entry): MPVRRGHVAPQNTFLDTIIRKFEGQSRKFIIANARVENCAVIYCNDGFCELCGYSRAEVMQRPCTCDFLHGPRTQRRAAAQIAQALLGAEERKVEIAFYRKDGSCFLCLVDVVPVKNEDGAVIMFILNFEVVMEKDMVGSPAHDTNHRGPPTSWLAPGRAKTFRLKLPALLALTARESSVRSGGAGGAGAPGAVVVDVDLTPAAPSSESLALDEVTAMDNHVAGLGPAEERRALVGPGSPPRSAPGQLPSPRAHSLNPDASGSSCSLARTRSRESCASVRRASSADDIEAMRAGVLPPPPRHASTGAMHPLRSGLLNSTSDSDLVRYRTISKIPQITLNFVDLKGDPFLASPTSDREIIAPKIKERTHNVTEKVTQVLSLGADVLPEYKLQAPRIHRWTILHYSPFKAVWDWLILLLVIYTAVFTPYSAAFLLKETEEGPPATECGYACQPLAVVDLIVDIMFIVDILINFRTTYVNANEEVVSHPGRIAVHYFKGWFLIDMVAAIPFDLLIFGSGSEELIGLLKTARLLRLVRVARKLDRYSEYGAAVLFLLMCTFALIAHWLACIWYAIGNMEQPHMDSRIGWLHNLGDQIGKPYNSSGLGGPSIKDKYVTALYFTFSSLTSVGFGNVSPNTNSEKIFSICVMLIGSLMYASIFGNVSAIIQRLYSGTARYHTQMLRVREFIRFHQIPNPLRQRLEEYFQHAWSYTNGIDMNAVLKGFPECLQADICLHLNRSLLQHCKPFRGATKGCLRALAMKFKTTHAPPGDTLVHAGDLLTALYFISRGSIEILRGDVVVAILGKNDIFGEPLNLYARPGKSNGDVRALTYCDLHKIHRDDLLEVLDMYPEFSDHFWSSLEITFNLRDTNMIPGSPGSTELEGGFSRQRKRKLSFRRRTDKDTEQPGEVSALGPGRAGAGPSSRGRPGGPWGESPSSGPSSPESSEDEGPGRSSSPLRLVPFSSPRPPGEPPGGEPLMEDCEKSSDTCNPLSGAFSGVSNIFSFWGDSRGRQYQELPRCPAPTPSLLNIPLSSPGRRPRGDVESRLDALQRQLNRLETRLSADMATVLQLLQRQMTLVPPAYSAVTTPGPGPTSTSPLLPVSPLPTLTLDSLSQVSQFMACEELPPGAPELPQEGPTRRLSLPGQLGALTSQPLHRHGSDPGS

Broadly, the inhibition is the percentage by which the read-out fell short of the control. A low value points to a response near the control. A word on the Cmax: it is the peak of the concentration-time curve. `CC(=O)NCCc1ccccc1-c1ccc([C@@H](CN)Cc2ccc(OCCOc3c(Cl)cc(C)cc3Cl)cc2)c(C)c1.Cl`: at CYP3A4 [1], the activity at 10 µM was 53%. The inhibition at 0.5 h, 10 µM on CYP3A4 [2] is 74%. The same compound displayed a Cmax in data set [3] of 440 nM.

For orientation: IC50 means the concentration that inhibits the measured activity by half. As to `CC(=O)NCCc1ccccc1-c1ccc([C@H]2CNCC[C@@]23OCc2cc(F)c(F)cc23)c(C)c1`, the IC50 on Renin [4] came out at 0.17 nM; on Renin [5], 1.3 nM; in [6] it was 5100 nM. Besides, the activity at 10 µM at CYP3A4 [1] came out at 88%. Also, the inhibition at 0.5 h, 10 µM at CYP3A4 [2] was found to be 68%.

Consider `COCC(=O)NCCc1ccccc1-c1ccc([C@H]2CNCC[C@@H]2c2ccn(C)c(=O)c2)c(Cl)c1`, for which the half-maximal inhibitory concentration (IC50) on Renin [4] amounted to 73.8 nM; on Renin [5] it was 97.4 nM.

On to `CC(=O)NCCc1ccccc1-c1ccc([C@H]2CNCC[C@@H]2c2ccc(F)c(F)c2)c(Cl)c1`, for which the values for the concentration for half-maximal inhibition (IC50) on Renin [4] and on Renin [5] were 0.5 nM and 7.5 nM, respectively. Moreover, at CYP3A4 [1], the activity at 10 µM amounted to 98%. Also, the inhibition at 0.5 h, 10 µM against CYP3A4 [2] stood at 49%.

In the case of `COC[C@H](C)COCc1ccc([C@@]2(O)CCNC[C@@H]2c2ccc(-c3ccccc3CCNC(C)=O)cc2C)cc1`, in [6], the midpoint of inhibition, the IC50, lay at 9000 nM. Also, on CYP3A4 [1], the activity at 10 µM came to 88%. Further, the inhibition at 0.5 h, 10 µM against CYP3A4 [2] stood at 72%.

With `CCOC(=O)NCCc1ccccc1-c1ccc([C@H]2CNCC[C@@H]2c2ccn(C)c(=O)c2)c(Cl)c1`, the concentration for half-maximal inhibition (IC50) on Renin [4] came to 11 nM; at Renin [5], 28.2 nM; in [6] it was 3200 nM. Also, the activity at 10 µM on CYP3A4 [1] was 91%. The compound also had an inhibition at 0.5 h, 10 µM on CYP3A4 [2] of 58%.

Turning to `CC(=O)NCCc1ccccc1-c1ccc([C@H]2CNCC[C@]2(O)c2ccc(F)c(F)c2)c(C)c1`, the half-maximal inhibitory concentration (IC50) on Renin [4] was 0.5 nM; on Renin [5], 4.95 nM; in [6], 4200 nM. The activity at 10 µM at CYP3A4 [1] worked out at 87%. On CYP3A4 [2], this compound yielded an inhibition at 0.5 h, 10 µM of 40%.

In data set [6], `COCC(F)(F)COCc1ccc([C@@]2(O)CCNC[C@@H]2c2ccc(-c3ccccc3CCNC(C)=O)cc2C)cc1` showed an IC50 of 9800 nM. Moreover, at CYP3A4 [1], the activity at 10 µM was 76%. Also, on CYP3A4 [2], the inhibition at 0.5 h, 10 µM turned out to be 37%.

On to `CC(=O)NCCc1ccccc1-c1ccc([C@H]2CNCC[C@@H]2c2ccn(C)c(=O)c2)c(Cl)c1`, for which, in [6], half-maximal inhibition (IC50) was put at 5800 nM. Further, on CYP3A4 [1], the activity at 10 µM is 97%. This compound came in with an inhibition at 0.5 h, 10 µM against CYP3A4 [2] of 0%.

In the case of `CC(=O)NCCc1ccccc1-c1ccc([C@H]2CNCC[C@@H]2c2cccnc2)c(Cl)c1`, the IC50 was 1.4 nM at Renin [4] and 3.6 nM at Renin [5]. For the same compound, on CYP3A4 [1], the activity at 10 µM is 98%. At CYP3A4 [2], this compound returned an inhibition at 0.5 h, 10 µM of 55%.

In the case of `COC(=O)NCCc1ccccc1-c1ccc([C@H]2CNCC[C@@H]2c2ccn(C)c(=O)c2)c(Cl)c1`, the half-inhibitory concentration (IC50) on Renin [4] came to 3.52 nM; at Renin [5] it was 6.1 nM. Also, the activity at 10 µM at CYP3A4 [1] stood at 92%. The compound also returned an inhibition at 0.5 h, 10 µM on CYP3A4 [2] of 46%.

With `CC(=O)NCCc1ccccc1-c1ccc([C@H]2CNCC[C@@]23OC(=O)c2cc(F)c(F)cc23)c(C)c1`, the IC50 at Renin [4] came out at 0.14 nM; on Renin [5] it was 1.6 nM; in data set [6], 12900 nM. In addition, the activity at 10 µM on CYP3A4 [1] was 80%. The inhibition at 0.5 h, 10 µM on CYP3A4 [2] came to 88%.

The term bioavailability denotes dose-corrected exposure relative to a reference, in per cent. Usually half-life stands for the time needed for the level to fall by half in the phase considered. With `CC(=O)NCCc1ccccc1-c1ccc([C@H]2CNCC[C@@H]2c2ccn(C)c(=O)c2)c(Cl)c1.Cl`, the bioavailability is 12% in [7] and 30% in data set [11]. Also, the maximum concentration (Cmax) was found to be 450 nM in data set [3] and 350 nM in data set [12]. Moreover, the clearance amounted to 115 mL/min/kg in [8] and 24 mL/min/kg in [13]. The half-life in [9] was 4 h; in [14] it was 6.2 h. Besides, the Vd in data set [10] stood at 25 L/kg; in data set [15] it was 4.6 L/kg. The Activity in the data set on Rattus norvegicus [16] was 32 mmHg. Besides, in the data set on Rattus norvegicus [17], the Time was 24 h.

Regarding `CCC(=O)NCCc1ccccc1-c1ccc([C@H]2CNCC[C@@H]2c2ccn(C)c(=O)c2)c(Cl)c1`, the IC50 turned out to be 4.8 nM on Renin [4], 8 nM at Renin [5] and 2800 nM in data set [6]. Moreover, the activity at 10 µM on CYP3A4 [1] came to 92%. The same compound had an inhibition at 0.5 h, 10 µM at CYP3A4 [2] of 21%.
